Assays:
Melanocortin receptor 4 [1] = target: T1, Melanocortin receptor 4 (Homo sapiens, UniProt P32245); assay: Agonist activity at human MC4R expressed in CHO cells after 4 hrs by luciferase reporter gene assay; assay type: functional, cell-based
Outline: (§1)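 CHO-6xCRE-luc+ cells expressing the human receptor, plated at 4000 cells/well in DMEM/F12 with 10% FBS 48 h before assay. Switched to serum-free medium 16 h before compound addition, then incubated 4 h at 37 °C. Luciferase read after 10 min dark adaptation. Activity expressed as % of fold stimulation by 1 × 10^-7 M NDP-aMSH (duplicate control wells).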

[2] = target: T2, Melanocyte-stimulating hormone receptor (Homo sapiens, UniProt Q01726); assay: Agonist activity at human MC1R expressed in CHO cells after 4 hrs by luciferase reporter gene assay; assay type: functional, cell-based; outline: as §1
Target sequence in this assay (Q01726 whole entry): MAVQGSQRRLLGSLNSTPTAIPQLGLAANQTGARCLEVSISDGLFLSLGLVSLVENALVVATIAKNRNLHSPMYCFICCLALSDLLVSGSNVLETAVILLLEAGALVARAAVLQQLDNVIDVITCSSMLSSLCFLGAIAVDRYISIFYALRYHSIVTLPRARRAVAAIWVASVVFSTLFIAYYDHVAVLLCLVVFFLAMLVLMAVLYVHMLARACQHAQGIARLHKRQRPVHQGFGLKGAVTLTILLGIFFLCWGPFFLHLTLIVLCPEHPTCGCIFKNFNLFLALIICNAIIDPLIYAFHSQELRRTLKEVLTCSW

Melanocortin receptor 4 [3] = target: T1, Melanocortin receptor 4; assay: Agonist activity at human MC4R expressed in CHO cells at 10 uM after 4 hrs by luciferase reporter gene assay relative to alpha-melanocyte stimulating hormone; assay type: functional, cell-based; outline: as §1
[4] = target: T2, Melanocyte-stimulating hormone receptor; assay: Agonist activity at human MC1R expressed in CHO cells after 4 hrs by luciferase reporter gene assay relative to alpha-melanocyte stimulating hormone; assay type: functional, cell-based; set-up: concentration or dose not given beside the values; outline: as §1
Target sequence in this assay (Q01726 whole entry, looked up): as the sequence (Q01726 whole entry) above

Melanocortin receptor 4 [5] = target: T1, Melanocortin receptor 4; assay: Agonist activity at human MC4R expressed in CHO cells after 4 hrs by luciferase reporter gene assay relative to alpha-melanocyte stimulating hormone; assay type: functional, cell-based; outline: as §1
Homo sapiens = species: Homo sapiens; assay: Selectivity for human MC1R over human MC4R
[6] = target: T2, Melanocyte-stimulating hormone receptor; assay: Agonist activity at human MC1R expressed in CHO cells at 10 uM after 4 hrs by luciferase reporter gene assay relative to alpha-melanocyte stimulating hormone; assay type: functional, cell-based; outline: as §1
Target sequence in this assay (Q01726 whole entry, looked up): as the sequence (Q01726 whole entry) above

T1 sequence (P32245 whole entry): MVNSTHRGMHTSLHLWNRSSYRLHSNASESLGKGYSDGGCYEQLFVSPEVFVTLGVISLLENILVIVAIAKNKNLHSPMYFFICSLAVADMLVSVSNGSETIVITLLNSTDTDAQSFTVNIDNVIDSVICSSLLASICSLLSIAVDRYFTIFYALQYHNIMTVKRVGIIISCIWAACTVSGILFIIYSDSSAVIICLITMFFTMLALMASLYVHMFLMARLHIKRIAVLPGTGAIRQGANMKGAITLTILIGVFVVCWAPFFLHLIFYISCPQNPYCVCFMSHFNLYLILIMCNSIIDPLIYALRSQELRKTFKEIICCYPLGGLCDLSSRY

SMILES | EC50 (Melanocortin receptor 4 [1]; read-out: EC50) | EC50 ([2]; read-out: pEC50 (converted)) | Efficacy (Melanocortin receptor 4 [3]) | EC50 (Melanocortin receptor 4 [1]; read-out: pEC50 (converted)) | Activity [4] | Activity (Melanocortin receptor 4 [5]) | Selectivity ratio (Homo sapiens) | EC50 ([2]; read-out: EC50) | Efficacy [6]
COc1ccc(N(C(=O)CN2C=CN(c3ccccc3)C(=O)[C@@H](Cc3n[nH]c4ccccc34)C2=O)C(C)C)cc1 | > 30000 nM | 1550 nM | 14% | – | – | – | – | – | –
CC(C)N(C(=O)CN1C=CN(c2ccccc2)C(=O)C(Cc2n[nH]c3cc(F)ccc23)C1=O)c1ccccc1 (racemic) | – | 186 nM | – | 537 nM | 51% | 19 | – | – | –
O=C1C(Cc2n[nH]c3cc(F)ccc23)C(=O)N(c2ccccc2)C=CN1CC(=O)N1CCCCc2ccccc21 (racemic) | – | – | – | 437 nM | 61% | 16 | > 100 | – | –
O=C1[C@H](Cc2n[nH]c3ccccc23)C(=O)N(c2ccccc2)C=CN1CC(=O)N1CCCCc2ccccc21 | – | 61.7 nM | – | 794 nM | 76% | 20 | – | – | –
CC(C)N(C(=O)CN1C=CN(c2ccccc2)C(=O)C(Cc2n[nH]c3ccccc23)C1=O)c1ccc(O)cc1 (single isomer, unassigned; form 2) [listing 1 of 2 here] | > 30000 nM | 52.5 nM | – | – | – | – | – | – | –
CC(C)N(C(=O)CN1C=CN(c2ccccc2)C(=O)[C@H](Cc2n[nH]c3ccccc23)C1=O)c1ccccc1 | – | 295 nM | – | 1070 nM | 54% | 26 | – | – | –
COc1ccc(N(C(=O)CN2C=CN(c3ccccc3)C(=O)C(Cc3nn(C)c4ccccc34)C2=O)C(C)C)cc1 (racemic) | > 30000 nM | – | 5% | – | – | – | – | > 30000 nM | 6%
CC(C)N(C(=O)CN1C=CN(c2ccccc2)C(=O)C(Cc2n[nH]c3ccccc23)C1=O)c1ccc(O)cc1 (racemic) [listing 1 of 2 here] | – | 550 nM | – | 1000 nM | – | – | – | – | –
COc1ccc(N(C(=O)CN2C=CN(c3ccccc3)C(=O)C(Cc3cc[nH]n3)(Cc3n[nH]c4ccccc34)C2=O)C(C)C)cc1 (racemic) | – | 398 nM | – | 1050 nM | 30% | 16 | – | – | –
CC(C)N(C(=O)CN1C=CN(c2ccccc2)C(=O)C(Cc2n[nH]c3ccccc23)C1=O)c1ccc(F)cc1 (racemic) | – | – | – | 282 nM | 54% | 22 | – | – | –
CC(C)N(C(=O)CN1C=CN(c2ccccc2)C(=O)C(Cc2n[nH]c3ccccc23)C1=O)c1ccc(O)cc1 (single isomer, unassigned; form 1) [listing 1 of 2 here] | – | – | – | – | 79% | 44 | – | – | –
COc1ccc(N(C(=O)CN2C=CN(Cc3ccccc3)C(=O)C(Cc3n[nH]c4ccccc34)C2=O)C(C)C)cc1 (racemic) | > 30000 nM | 794 nM | 6% | – | 59% | – | – | – | –
CC(C)N(C(=O)CN1C=CN(c2ccccc2)C(=O)[C@@H](Cc2n[nH]c3ccccc23)C1=O)c1ccccc1 | > 30000 nM | – | 3% | – | – | – | – | > 30000 nM | 9%
O=C(CN1C=CN(c2ccccc2)C(=O)C(Cc2n[nH]c3ccccc23)C1=O)CP(=O)(Oc1ccccc1)Oc1ccccc1 (racemic) | > 30000 nM | – | 5% | – | – | – | – | > 30000 nM | 1%
CC(C)N(C(=O)CN1C=CN(c2ccccc2)C(=O)C(Cc2n[nH]c3ccccc23)C1=O)c1ccc(O)cc1 (racemic) [listing 2 of 2 here] | – | – | – | – | 54% | 30 | – | – | –
CC(C)N(C(=O)CN1C=CN(c2ccccc2)C(=O)[C@H](Cc2n[nH]c3cc(F)ccc23)C1=O)c1ccccc1 | – | 35.5 nM | – | 1260 nM | 79% | 23 | – | – | –
CC(C)N(C(=O)CN1C=CN(c2ccccc2)C(=O)C(Cc2n[nH]c3ccccc23)C1=O)c1ccc(O)cc1 (single isomer, unassigned; form 1) [listing 2 of 2 here] | – | – | – | 1000 nM | – | – | – | – | –
COc1ccc(N(C(=O)CN2C=CN(C3CCCCC3)C(=O)C(Cc3ccccc3)C2=O)C(C)C)cc1 (racemic) | > 30000 nM | – | 0% | – | – | – | – | > 30000 nM | 0%

SMILES | EC50 (Melanocortin receptor 4 [1]; read-out: EC50) | EC50 ([2]; read-out: pEC50 (converted)) | Efficacy (Melanocortin receptor 4 [3]) | EC50 (Melanocortin receptor 4 [1]; read-out: pEC50 (converted)) | Activity [4] | Activity (Melanocortin receptor 4 [5]) | Selectivity ratio (Homo sapiens) | EC50 ([2]; read-out: EC50) | Efficacy [6]
O=C1C(Cc2n[nH]c3ccccc23)C(=O)N(c2ccccc2)C=CN1CC(=O)N1CCCCc2ccccc21 (racemic) | – | – | – | 324 nM | 61% | 17 | – | – | –
COc1ccc(N(C(=O)CN2C=CN(c3ccccc3)C(=O)C(Cc3n[nH]c4cc(F)ccc34)C2=O)C(C)C)cc1 (racemic) | – | – | – | 355 nM | 83% | 39 | – | – | –
CC(C)N(C(=O)CN1C=CN(c2ccccc2)C(=O)C(Cc2n[nH]c3ccccc23)C1=O)c1ccc(N2CCOCC2)cc1 (racemic) | > 30000 nM | 832 nM | 3% | – | 22% | – | – | – | –
COc1ccc(N(C(=O)CN2C=CN(c3ccccc3)C(=O)C(Cc3n[nH]c4ccccc34)(OC)C2=O)C(C)C)cc1 (racemic) | – | 1380 nM | – | 166 nM | 58% | 74 | – | – | –
COc1ccc(N(C(=O)CN2C=CN(c3cccnc3)C(=O)C(Cc3n[nH]c4ccccc34)C2=O)C(C)C)cc1 (racemic) | – | 178 nM | – | 2880 nM | 60% | 31 | – | – | –
CCn1nc(CC2C(=O)N(CC(=O)N(c3ccc(OC)cc3)C(C)C)C=CN(c3ccccc3)C2=O)c2ccccc21 (racemic) | > 30000 nM | – | 5% | – | – | – | – | > 30000 nM | 2%
CC(C)N(C(=O)CN1C=CN(c2ccccc2)C(=O)C(Cc2n[nH]c3ccccc23)C1=O)c1ccccc1 (racemic) | – | 708 nM | – | 3240 nM | 42% | 22 | – | – | –
COc1ccc(N(C(=O)CN2C=CN(c3cccnc3)C(=O)C(Cc3n[nH]c4cc(F)ccc34)C2=O)C(C)C)cc1 (racemic) | – | 12.6 nM | – | 661 nM | 65% | 31 | – | – | –
CC(C)N(C(=O)CN1C=CN(c2ccccc2)C(=O)[C@@H](Cc2n[nH]c3cc(F)ccc23)C1=O)c1ccccc1 | > 30000 nM | – | 0% | – | – | – | – | > 30000 nM | 2%
COC1(Cc2n[nH]c3ccccc23)C(=O)N(CC(=O)N(c2ccc(F)cc2)C(C)C)C=CN(c2ccccc2)C1=O (racemic) | – | 2950 nM | – | 44.7 nM | 33% | 52 | – | – | –
O=C(CN1C=CN(c2ccccc2)C(=O)C(Cc2n[nH]c3ccccc23)C1=O)CP(=O)(O)Oc1ccccc1 (racemic) | > 30000 nM | – | 4% | – | – | – | – | > 30000 nM | 3%
COc1ccc(N(C(=O)CN2C=CN(C3CCCCC3)C(=O)C(Cc3n[nH]c4ccccc34)C2=O)C(C)C)cc1 (racemic) | > 30000 nM | – | 19% | – | – | – | – | > 30000 nM | 25%
CC(C)N(C(=O)CN1C=CN(C)C(=O)C(Cc2n[nH]c3cc(F)ccc23)C1=O)c1ccc(F)cc1 (racemic) | > 30000 nM | 3720 nM | 5% | – | 62% | – | – | – | –
O=C1[C@@H](Cc2n[nH]c3ccccc23)C(=O)N(c2ccccc2)C=CN1CC(=O)N1CCCCc2ccccc21 | – | 1.58 nM | – | 100 nM | 86% | 27 | – | – | –
CC(C)N(C(=O)CN1C=CN(c2ccccc2)C(=O)C(Cc2n[nH]c3cc(F)ccc23)C1=O)c1ccc(F)cc1 (racemic) | – | – | – | 178 nM | 53% | 19 | – | – | –
CC(C)N(C(=O)CN1C=CN(c2ccccc2)C(=O)C(Cc2n[nH]c3ccccc23)C1=O)c1ccc(O)cc1 (single isomer, unassigned; form 2) [listing 2 of 2 here] | – | – | 5% | – | 16% | – | – | – | –
CC(C)N(C(=O)CN1C=CN(c2ccccc2)C(=O)C(Cc2n[nH]c3ccccc23)C1=O)c1ccc(OC(F)(F)F)cc1 (racemic) | – | – | – | 151 nM | 91% | 78 | – | – | –
